This note sets out measurements from paper PMC2646753 (Biochemistry, 2008).

One may read the Kd as the free concentration of one partner at which half of the binding sites on the other are occupied at equilibrium, for simple one-to-one binding. Lower therefore signals higher affinity.

In one assay the target is T1, QacR(E57A) (Staphylococcus aureus, UniProt P0A0N4, E57A).
T1 sequence (P0A0N4 1-188 E57A): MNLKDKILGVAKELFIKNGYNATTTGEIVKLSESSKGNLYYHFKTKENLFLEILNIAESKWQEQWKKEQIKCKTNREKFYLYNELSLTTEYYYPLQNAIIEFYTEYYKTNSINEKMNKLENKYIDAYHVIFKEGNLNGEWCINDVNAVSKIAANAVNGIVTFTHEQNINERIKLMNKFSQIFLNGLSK
Put plainly: Intrinsic tryptophan fluorescence quenching, QacR. In kind it is binding.

Assay [1] concerns the target T2, QacR(E57Q) (Staphylococcus aureus, UniProt P0A0N4, E57Q).
T2 sequence (P0A0N4 1-188 E57Q): T1 sequence (P0A0N4 1-188 E57A) with A57Q
Put plainly: Intrinsic tryptophan fluorescence quenching, QacR. In kind it is binding.

Assay [2] addresses T3, QacR(E57Q/E58Q) (Staphylococcus aureus, UniProt P0A0N4, E57Q/E58Q).
T3 sequence (P0A0N4 1-188 E57Q/E58Q): T1 sequence (P0A0N4 1-188 E57A) with A57Q, E58Q
Put plainly: Intrinsic tryptophan fluorescence quenching, QacR. In kind it is binding.

In the next assay the target is T4, QacR(E58Q) (Staphylococcus aureus, UniProt P0A0N4, E58Q).
T4 sequence (P0A0N4 1-188 E58Q): T1 sequence (P0A0N4 1-188 E57A) with A57E, E58Q
Put plainly: Isothermal titration calorimetry, QacR. It is filed as binding. In general terms: In ITC the heat of successive injections is recorded.

In assay [3] the target is T2, QacR(E57Q). Put plainly: Isothermal titration calorimetry, QacR. It is filed as binding.
A further assay has as its target T5, wt QacR (Staphylococcus aureus, UniProt P0A0N4).
T5 sequence (P0A0N4 1-188): T1 sequence (P0A0N4 1-188 E57A) with A57E
Put plainly: Isothermal titration calorimetry, wt QacR. It is filed as binding.

The target of assay [4] is T3, QacR(E57Q/E58Q). Put plainly: Isothermal titration calorimetry, QacR. It is filed as binding.
The subject of the next assay is mutant QacR proteins. Put plainly: Intrinsic tryptophan fluorescence quenching, mutant QacR proteins compared to wt. It is filed as binding, Staphylococcus aureus. Conditions: all mutant QacR proteins of Table 2 vs wt QacR. A digest of the protocol:
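C-terminally His6-tagged QacR variants were expressed in E. coli DH5α, Ni2+-NTA purified, and dialysed into 1 M NaCl, 20 mM Tris-HCl, 5% glycerol, pH 7.5. Kd was derived from quenching of intrinsic tryptophan fluorescence intensity on ligand titration. Ligands came from 2.5 mM stocks in water, diluted in 100 mM NaCl, 15 mM Tris-HCl, 2.5% glycerol, pH 7.5. Each Kd is the mean of three independent experiments.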

Where a chain is given by its changes, count along the chain named.

On to `COc1ccc2cc3[n+](cc2c1OC)CCc1cc2c(cc1-3)OCO2` [Be, berberine], for which the dissociation constant Kd on QacR(E57A) is 1880 ± 230 nM; at QacR(E57Q) [1] it was 1390 ± 150 nM; at QacR(E57Q/E58Q) [2] it was 320 ± 150 nM. In addition, the “increase in binding affinity compared to wt QacR” value at QacR(E57Q/E58Q) [2] (QacR(E57Q/E58Q) vs wt QacR) was found to be 9 fold.

`Cc1cc(N)c2ccccc2[n+]1CCCCCCCCCC[n+]1c(C)cc(N)c2ccccc21` [Dq, dequalinium]: the equilibrium dissociation constant (Kd) on QacR(E58Q) is 2400 ± 200 nM; at QacR(E57Q) [3], 1950 ± 180 nM; on wt QacR it was 1300 ± 300 nM; on QacR(E57Q/E58Q) [4], 5200 ± 3800 nM. Further, the “decrease in binding affinity compared to wt QacR” value on QacR(E57Q/E58Q) [4] (QacR(E57Q/E58Q) vs wt QacR, ITC) was 4 fold.

Take `CN(C)c1ccc(C(=C2C=CC(=[N+](C)C)C=C2)c2ccccc2)cc1` [MG, malachite green]: the Kd on QacR(E57A) was determined as 2980 ± 230 nM; at QacR(E57Q) [1] it was 1770 ± 170 nM; at QacR(E57Q/E58Q) [2], 1990 ± 80 nM. Further, the “change in binding affinity of mutant QacR proteins compared to wt QacR” value in the assay on mutant QacR proteins was at most 2.4 fold.
